Test results reported in ChEMBL document CHEMBL4390679 (J Med Chem, 2019).
Calls of active or inactive are those of the source. The calls are words filed in the database; no cut-off is given here. Starred links: 1 amine or outer side, 2 acyl side, 3 side chain; linkers in the order of their positions; H or OH if unused. Positions of bridges follow the written chain, without caps; N, C: chain ends. Non-standard residues stand in square brackets, D forms with d. Residues, ends and D or L forms follow the SMILES beside them. X1 = O=C(CN(CCCO)[*:1])[*:2]

Key:
Oxytocin receptor [1] = molecular target: T1, Oxytocin receptor (Homo sapiens, UniProt P30559); test: Agonist activity at recombinant human OTR expressed in HEK293 cells assessed as increase in intracellular calcium level measured at 3 secs interval for 5 mins by fura-2/AM dye based micro spectrofluorometric method; assay type: functional, cell-based
T1 sequence (P30559 whole entry): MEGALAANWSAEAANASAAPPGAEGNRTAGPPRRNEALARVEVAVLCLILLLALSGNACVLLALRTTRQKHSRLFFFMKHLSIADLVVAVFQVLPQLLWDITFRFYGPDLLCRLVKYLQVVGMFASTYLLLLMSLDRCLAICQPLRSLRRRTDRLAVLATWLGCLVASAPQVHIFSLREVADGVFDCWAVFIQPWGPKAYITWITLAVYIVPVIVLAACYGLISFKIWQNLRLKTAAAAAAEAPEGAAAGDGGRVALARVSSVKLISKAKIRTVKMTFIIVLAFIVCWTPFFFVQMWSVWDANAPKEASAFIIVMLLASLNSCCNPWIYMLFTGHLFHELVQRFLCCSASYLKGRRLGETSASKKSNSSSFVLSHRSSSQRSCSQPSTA

Oxytocin receptor [2] = molecular target: T1, Oxytocin receptor; test: Displacement of [3H]OT from recombinant human OTR expressed in HEK293 cell membranes measured after 1 hr
Vasopressin V1a receptor = Vasopressin V1a receptor (Homo sapiens, UniProt P37288); test: Agonist activity at recombinant human V1a receptor expressed in HEK293 cells assessed as increase in intracellular calcium level measured at 3 secs interval for 5 mins by fura-2/AM dye based micro spectrofluorometric method; assay type: cell-based
Chain of Vasopressin V1a receptor (P37288 whole entry): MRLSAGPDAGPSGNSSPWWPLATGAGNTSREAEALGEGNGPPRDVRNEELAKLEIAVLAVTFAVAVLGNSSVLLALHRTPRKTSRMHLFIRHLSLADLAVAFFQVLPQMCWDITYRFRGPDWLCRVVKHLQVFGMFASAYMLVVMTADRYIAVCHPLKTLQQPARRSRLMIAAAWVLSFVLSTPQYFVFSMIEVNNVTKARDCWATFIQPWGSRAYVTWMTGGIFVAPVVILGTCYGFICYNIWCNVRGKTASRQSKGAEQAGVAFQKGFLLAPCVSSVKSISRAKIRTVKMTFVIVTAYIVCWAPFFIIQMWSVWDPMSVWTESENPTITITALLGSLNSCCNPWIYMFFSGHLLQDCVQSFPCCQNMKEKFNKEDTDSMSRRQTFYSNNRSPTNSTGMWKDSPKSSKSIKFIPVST

Vasopressin V1b receptor = molecular target: T2, Vasopressin V1b receptor (Homo sapiens, UniProt P47901); test: Agonist activity at recombinant human V1b receptor expressed in HEK293 cells assessed as increase in intracellular calcium level measured at 3 secs interval for 5 mins by fura-2/AM dye based micro spectrofluorometric method; assay type: cell-based
T2 sequence (P47901 whole entry): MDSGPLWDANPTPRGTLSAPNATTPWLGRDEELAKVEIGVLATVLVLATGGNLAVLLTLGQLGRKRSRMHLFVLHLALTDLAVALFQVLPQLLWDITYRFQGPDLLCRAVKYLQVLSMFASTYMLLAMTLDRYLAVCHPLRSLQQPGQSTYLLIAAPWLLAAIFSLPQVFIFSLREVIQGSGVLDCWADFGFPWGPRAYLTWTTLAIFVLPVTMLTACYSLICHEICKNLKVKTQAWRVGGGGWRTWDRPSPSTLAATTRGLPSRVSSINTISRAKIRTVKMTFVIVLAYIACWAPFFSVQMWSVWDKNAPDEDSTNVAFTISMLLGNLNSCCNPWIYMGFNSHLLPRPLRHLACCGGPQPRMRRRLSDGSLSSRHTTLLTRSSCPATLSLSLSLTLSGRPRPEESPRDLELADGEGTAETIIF

Homo sapiens [3] = species on record: Homo sapiens; test: Selectivity ratio of EC50 for recombinant human V1a receptor expressed in HEK293 cells to EC50 for recombinant human OTR expressed in HEK293 cells; assay type: cell-based
Procedure, shortened: (§1)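 Agonist response measured in HEK-293 cells stably expressing human OTR, V1aR or V1bR, loaded with 1 µM fura-2/AM for 30 min at 37 °C, washed in HEPES-buffered saline pH 7.4. F340/F380 ratio read every 3 s for 5 min at 37 °C, normalized to baseline and to maximal OT (OTR) or AVP (V1aR, V1bR) response; EC50 taken from these curves. n = 3, 20 cells per dish.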

Homo sapiens [4] = species on record: Homo sapiens; test: Selectivity ratio of EC50 for recombinant human V1b receptor expressed in HEK293 cells to EC50 for recombinant human OTR expressed in HEK293 cells; assay type: cell-based; procedure, shortened: as §1
Mus musculus [5] = test: Cognition enhancing effect in CD38 knock out Slc:ICR mouse sire model of autism spectrum disorder assessed as latency time to retrieve pups by sires at 100 ng/ml, ip administered as single dose measured after 30 mins by parental retrieval test (reference value: 600 sec); assay type: functional
Mus musculus [6] = test: Cognition enhancing effect in CD38 knock out Slc:ICR mouse sire model of autism spectrum disorder assessed as latency time to retrieve pups by sires at 100 ng/ml, ip administered as single dose measured after 5 hrs by parental retrieval test (reference value: 233 +/- 68 sec); assay type: functional
Mus musculus [7] = test: Cognition enhancing effect in CD38 knock out Slc:ICR mouse sire model of autism spectrum disorder assessed as latency time to retrieve pups by sires at 100 ng/ml, ip administered as single dose measured after 12 hrs by parental retrieval test (reference value: 233 +/- 68 sec); assay type: functional
Mus musculus [8] = test: Cognition enhancing effect in CD38 knock out Slc:ICR mouse sire model of autism spectrum disorder assessed as latency time to retrieve pups by sires at 100 ng/ml, ip administered as single dose measured after 24 hrs by parental retrieval test (reference value: 233 +/- 68 sec); assay type: functional
Mus musculus [9] = test: Antidepressant-like activity in CD38KOCC Slc:ICR mouse model of autism spectrum disorder assessed as immobility time at 100 ng/ml, ip administered as single dose for 30 mins prior to testing measured for last 4 mins of 6 mins test by tail suspension test (reference value: 74.2 +/- 2.9 sec); assay type: functional
Mus musculus [10] = test: Cognition enhancing effect in CD38KOCC Slc:ICR mouse model of autism spectrum disorder assessed as sucrose consumption over water at 100 ng/ml, ip administered as single dose measured after 60 mins relative to control (reference value: 0.46 +/- 0.04); assay type: functional
Mus musculus [11] = test: Cognition enhancing effect in CD38KOCC Slc:ICR mouse model of autism spectrum disorder assessed as sucrose consumption over water at 100 ng/ml, ip administered as single dose measured after 24 hrs relative to control (reference value: 0.46 +/- 0.04); assay type: functional
[12] = Plasma concentration in Slc:ICR mouse at 100 ng/g, iv measured immediately by LC-MS/MS analysis; assay type: ADME, organism-based; settings: in vivo
Procedure, shortened: (§2)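 Male ICR mice (30 g) were given 100 ng/g i.v. via the tail vein. Blood was taken by cardiac puncture immediately and at 5, 15 and 30 min; CSF was taken at 30 min or 12 h. Plasma was deproteinized with acetonitrile/methanol 1:1 containing [13C6,15N]OT internal standard and analysed by LC-MS/MS (C8 column, SRM).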

[13] = Half life in Slc:ICR mouse plasma during fast phase at 100 ng/g, iv measured for 15 mins by LC-MS/MS analysis; assay type: ADME, organism-based; procedure, shortened: as §2
[14] = Half life in Slc:ICR mouse plasma during slow phase at 100 ng/g, iv measured for 15 to 60 mins by LC-MS/MS analysis; assay type: ADME, organism-based; procedure, shortened: as §2
[15] = Drug level in Slc:ICR mouse cerebrospinal fluid at 100 ng/g, iv measured after 30 mins by LC-MS/MS analysis; assay type: ADME, organism-based; settings: in vivo, 0.5 h, BLD = below limit of detection; procedure, shortened: as §2
[16] = Drug level in Slc:ICR mouse cerebrospinal fluid at 100 ng/g, iv measured after 12 hrs by LC-MS/MS analysis; assay type: ADME, organism-based; settings: in vivo, 12 h, BLD = below limit of detection; procedure, shortened: as §2
[17] = Stability in mouse plasma assessed as parent compound remaining at 50 ng/ml measured after 2 hrs by LC-MS/MS analysis; assay type: ADME, cell-free; settings: read-out: Stability
Procedure, shortened: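 Pooled mouse plasma spiked to a final 50 ng/mL was incubated at 37 °C for 1–120 min, quenched with acetonitrile/methanol 1:1 plus internal standard, and analysed by LC-MS/MS. Percent of the initial concentration was calculated; 85–115% was taken as acceptable.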

[18] = molecular target: T3, Oxytocin receptor (Homo sapiens) (UniProt P30559); test: Displacement of [3H]OT from recombinant human OTR expressed in HEK293 cell membranes assessed as association rate constant for [3H]OT binding
T3 sequence (whole entry): T1 sequence (P30559 whole entry)
Procedure, shortened: (§3)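 Membranes from HEK-293 cells stably expressing human OTR (5 µg/well) in 50 mM Tris, 10 mM MgCl2, 0.1% BSA, pH 7.4. [3H]OT added at 200 pM, 500 pM and 1 nM; bound and free separated by rapid filtration at multiple time points to build association curves. Kon and Koff fitted; t1/2 from Koff = ln2/t1/2. Two experiments, each in duplicate.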

[19] = molecular target: T3, Oxytocin receptor (Homo sapiens); test: Displacement of [3H]OT from recombinant human OTR expressed in HEK293 cell membranes assessed as dissociation rate constant for [3H]OT binding; procedure, shortened: as §3
[20] = molecular target: T3, Oxytocin receptor (Homo sapiens); test: Displacement of [3H]OT from recombinant human OTR expressed in HEK293 cell membranes assessed as dissociation half life for [3H]OT binding; procedure, shortened: as §3
Mus musculus [21] = test: Antidepressant-like activity in CD38KOCC Slc:ICR mouse model of autism spectrum disorder assessed as immobility time at 100 ng/ml, ip administered as single dose for 24 hrs prior to testing measured for last 4 mins of 6 mins test by tail suspension test (reference value: 56.5 +/- 18.8 sec)
Mus musculus [22] = test: Cognition enhancing effect in CD38 knock out Slc:ICR mouse sire model of autism spectrum disorder assessed as latency time to retrieve pups by sires at 0.3 mL, ip administered as single dose measured after 30 mins by parental retrieval test (reference value: 600 sec); assay type: functional
Mus musculus [23] = test: Cognition enhancing effect in CD38 knock out Slc:ICR mouse sire model of autism spectrum disorder assessed as decrease in latency time to retrieve pups by sires at 0.3 mL, ip administered as single dose measured after 6 hrs by parental retrieval test; assay type: functional, organism-based
Mus musculus [24] = test: Cognition enhancing effect in CD38KOCC Slc:ICR mouse model of autism spectrum disorder assessed as increase in sucrose consumption over water at 100 ng/ml, ip administered as single dose measured after 24 hrs; assay type: functional, organism-based
Mus musculus [25] = test: Antidepressant-like activity in CD38KOCC Slc:ICR mouse model of autism spectrum disorder assessed as decrease in immobility time at 100 ng/ml, ip administered as single dose for 24 hrs prior to testing measured for last 4 mins of 6 mins test by tail suspension test

In the case of CC[C@H](C)[C@@H]1NC(=O)[C@H](Cc2ccc(O)cc2)NC(=O)[C@@H](N)CSSC[C@@H](C(=O)N(CCCO)CC(=O)N[C@@H](CC(C)C)C(=O)NCC(N)=O)NC(=O)[C@H](CC(N)=O)NC(=O)[C@H](CCC(N)=O)NC1=O (H-CYIQNC[X1]LG-NH2; disulfide 1-6), the EC50 (Oxytocin receptor [1]) is reported as 0.031 nM, the Ki (Oxytocin receptor [2]) is reported as 1.4 nM and the EC50 (Vasopressin V1a receptor) is reported as greater than 10 nM. For the same compound, the EC50 (Vasopressin V1b receptor) was greater than 10 nM, the Ratio EC50 (Homo sapiens [3]) was greater than 323 and the Ratio EC50 (Homo sapiens [4]) was greater than 322. The Time (Mus musculus [5]) was 346 s, the Time (Mus musculus [6]) was 293 s and the Time (Mus musculus [7]) was 386 s. For the same compound, the Time (Mus musculus [8]) was 100 s, the Time (Mus musculus [9]) was 151.83 s and the Ratio (Mus musculus [10]) was 0.72. For the same compound, the Ratio (Mus musculus [11]) was 0.67, the Cp [12] was 108 ng/mL and the half-life [13] was 3.1 min. The half-life [14] was 4.23 min, the Drug uptake [15] was “Bld” and the Drug uptake [16] was “Bld”. The remaining at 2 h, 50 ng/ml [17] was 85 to 115%, the K [18] was 7.47 ×10⁶ /M/min and the K [19] was 0.0175 min⁻¹. It also gave a T1/2 [20] of 36.6 min and a Time (Mus musculus [21]) of 157.3 s.
With CC[C@H](C)[C@@H]1NC(=O)[C@H](Cc2ccc(O)cc2)NC(=O)[C@@H](N)CSSC[C@@H](C(=O)N2CCC[C@H]2C(=O)N[C@@H](CC(C)C)C(=O)NCC(N)=O)NC(=O)[C@H](CC(N)=O)NC(=O)[C@H](CCC(N)=O)NC1=O [OXYTOCIN] the Time (Mus musculus [22]) was 240 s, the Activity (Mus musculus [23]) was “inactive” and the Time (Mus musculus [9]) was 171 s. The Activity (Mus musculus [24]) was “inactive”, the Cp [12] was 334 ng/mL and the half-life [13] was 2.91 min. The half-life [14] was 8.84 min, the remaining at 2 h, 50 ng/ml [17] was 85 to 115% and the Activity (Mus musculus [25]) was “inactive”.
